{"source": "ChEMBL document CHEMBL4325922", "about": "“Restoring Let-7 microRNA Biogenesis Using a Small-Molecule Inhibitor of the Protein-RNA Interaction” (ACS Med Chem Lett, 2018)", "key": {"JAR [1]": {"system": "JAR", "test": "Inhibition of sphere formation in human JAR cells at 10 uM after 24 hrs by bright-field microscopic analysis", "type": "functional, cell-based", "summary_of_the_method": "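JAR cells are pretreated with compound for 24 h, then dissociated to single cells. Equal numbers of viable cells are grown for 12 days in sphere-forming media. The degree of sphere formation is assessed under a microscope.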"}, "JAR [2]": {"system": "JAR", "test": "Increase in mature let-7i level in Lin28a/b knockdown human JAR cells at 10 uM after 20 hrs by qRT-PCR analysis", "type": "functional, cell-based", "summary_of_the_method": "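Lin28 knocked-down JAR cells treated for 20 h; let-7 levels measured against U6 snRNA endogenous control; 2 biological replicates.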"}, "[3]": {"target": "T1, Protein lin-28 homolog A (Homo sapiens) (UniProt Q9H9Z2)", "T1 sequence (whole entry)": "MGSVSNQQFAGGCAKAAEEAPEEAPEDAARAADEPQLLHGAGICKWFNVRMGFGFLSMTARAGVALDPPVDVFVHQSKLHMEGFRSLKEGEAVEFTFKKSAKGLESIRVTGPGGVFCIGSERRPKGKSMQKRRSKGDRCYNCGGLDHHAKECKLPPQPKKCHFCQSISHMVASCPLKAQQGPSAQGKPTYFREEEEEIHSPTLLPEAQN", "test": "Inhibition of Lin28a in human PA1 cells assessed as increase in mature let-7g level at 10 uM after 20 hrs by TRIzol dye based qRT-PCR analysis", "type": "cell-based", "summary_of_the_method": "(§1)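 PA-1 ovarian teratocarcinoma cells (express Lin28a) treated for 20 h; let-7 quantified relative to U6 snRNA; 4 biological replicates, standard deviation, paired two-tailed t test.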"}, "[4]": {"target": "T1, Protein lin-28 homolog A (Homo sapiens)", "test": "Inhibition of PreE-let-7a-1-BHQ2 binding to recombinant human N-terminal His6-tagged/Cy3-labelled Lin28a expressed in Escherichia coli Rosetta2 (DE3) pLysS measured after 30 to 60 mins by FRET assay"}, "[5]": {"target": "Heterogeneous nuclear ribonucleoprotein A1 (Homo sapiens) (UniProt P09651)", "sequence (P09651 whole entry)": "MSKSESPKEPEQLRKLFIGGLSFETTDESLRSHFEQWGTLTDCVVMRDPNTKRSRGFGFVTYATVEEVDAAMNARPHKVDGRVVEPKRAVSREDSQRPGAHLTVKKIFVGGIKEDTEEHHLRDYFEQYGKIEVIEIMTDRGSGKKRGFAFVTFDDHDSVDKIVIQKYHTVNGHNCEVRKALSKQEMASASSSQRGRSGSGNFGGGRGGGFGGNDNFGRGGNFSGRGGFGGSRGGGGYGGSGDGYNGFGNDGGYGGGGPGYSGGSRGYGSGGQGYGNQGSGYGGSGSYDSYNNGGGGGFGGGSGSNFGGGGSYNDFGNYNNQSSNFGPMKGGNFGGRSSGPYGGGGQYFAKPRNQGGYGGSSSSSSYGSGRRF", "test": "Inhibition of biotinylated-preE-let-7g binding to hnRNPA1 in human JAR cells by pull down assay", "type": "cell-based", "summary_of_the_method": "(§2)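 5′-Biotinylated preE-let-7g is immobilized on streptavidin beads and incubated with proteome from JAR human choriocarcinoma cells, which express Lin28a and Lin28b. Test compound is present during binding, and target engagement is judged by the proteins pulled down.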"}, "PA-1 [6]": {"system": "PA-1", "test": "Increase in mature let-7d level in Lin28a CRISPR-Cas9 knockout human PA1 cells at 10 uM after 20 hrs by qRT-PCR analysis", "type": "functional, cell-based", "summary_of_the_method": "(§3)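 PA-1 cells with Lin28a fully knocked out by CRISPR/Cas9 editing (clonal lines) treated for 20 h; let-7 levels normalized to U6 snRNA; 2 technical replicates.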"}, "Protein lin-28 homolog A": {"target": "T2, Protein lin-28 homolog A (Homo sapiens, UniProt Q9H9Z2)", "T2 sequence (Q9H9Z2 whole entry)": "T1 sequence (whole entry)", "test": "Binding affinity to recombinant human N-terminal His6-tagged Lin28a expressed in Escherichia coli Rosetta2 (DE3) pLysS by surface plasmon resonance analysis", "summary_of_the_method": "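Surface plasmon resonance detecting direct binding of analyte to immobilized Lin28a, run at concentrations from 0.31 to 10 μM; binding read as a dose–response curve and Rmax calculated.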"}, "PA-1 [7]": {"system": "PA-1", "test": "Increase in mature let-7i level in Lin28a CRISPR-Cas9 knockout human PA1 cells at 10 uM after 20 hrs by qRT-PCR analysis", "type": "functional, cell-based", "summary_of_the_method": "as §3"}, "[8]": {"target": "T3, Protein lin-28 homolog A/B (Homo sapiens) (UniProt Q6ZN17+Q9H9Z2)", "test": "Inhibition of Lin28a/Lin28b in human JAR cells assessed as reduction in Ras expression at 5 to 10 uM after 24 hrs by Western blot analysis", "type": "cell-based", "summary_of_the_method": "(§4)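 Endogenous let-7 target proteins (HMGA2, IMP1, Ras, Lin28a) detected by Western blot in JAR or PA-1 cells after 24 h compound treatment.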"}, "[9]": {"target": "T1, Protein lin-28 homolog A (Homo sapiens)", "test": "Inhibition of biotinylated-preE-let-7g binding to Lin28a in human JAR cells by pull down assay", "type": "cell-based", "summary_of_the_method": "as §2"}, "[10]": {"target": "T3, Protein lin-28 homolog A/B (Homo sapiens)", "test": "Inhibition of Lin28a/Lin28b in human MCF7 cells assessed as reduction in HMGA2 expression at 10 uM after 24 hrs by Western blot analysis", "type": "cell-based"}, "[11]": {"target": "T3, Protein lin-28 homolog A/B (Homo sapiens)", "test": "Inhibition of Lin28a/Lin28b in human paclitaxel-resistant JAR cells assessed as reduction in MDR1 expression at 10 uM measured after 24 hrs by Western blot analysis"}, "[12]": {"target": "T4, Protein lin-28 homolog B (Homo sapiens) (UniProt Q6ZN17)", "T4 sequence (whole entry)": "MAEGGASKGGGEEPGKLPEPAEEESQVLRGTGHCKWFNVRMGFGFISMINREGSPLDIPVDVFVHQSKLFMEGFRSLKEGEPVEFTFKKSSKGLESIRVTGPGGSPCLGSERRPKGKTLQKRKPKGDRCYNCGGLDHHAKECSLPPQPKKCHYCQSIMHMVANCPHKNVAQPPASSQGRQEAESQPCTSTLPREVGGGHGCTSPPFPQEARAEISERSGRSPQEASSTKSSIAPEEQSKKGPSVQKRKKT", "test": "Inhibition of biotinylated-preE-let-7g binding to Lin28b in human JAR cells by pull down assay", "type": "cell-based", "summary_of_the_method": "as §2"}, "[13]": {"target": "T1, Protein lin-28 homolog A (Homo sapiens)", "test": "Inhibition of Lin28a in human PA1 cells assessed as reduction in IMP1 expression at 10 uM after 24 hrs by Western blot analysis", "type": "cell-based", "summary_of_the_method": "as §4"}, "[14]": {"target": "T1, Protein lin-28 homolog A (Homo sapiens)", "test": "Inhibition of Lin28a in human PA1 cells assessed as increase in mature let-7d level at 10 uM after 20 hrs by TRIzol dye based qRT-PCR analysis", "type": "cell-based", "summary_of_the_method": "as §1"}, "[15]": {"target": "T3, Protein lin-28 homolog A/B (Homo sapiens)", "test": "Inhibition of Lin28a/Lin28b in human JAR cells assessed as reduction in HMGA2 expression after 20 hrs by dual-luciferase reporter gene assay"}, "[16]": {"target": "T3, Protein lin-28 homolog A/B (Homo sapiens)", "test": "Inhibition of Lin28a/Lin28b in human JAR cells assessed as increase in mature let-7i level after 20 hrs by TRIzol dye based qRT-PCR analysis", "type": "cell-based", "summary_of_the_method": "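JAR cells (express Lin28a and Lin28b) exposed to compound for 20 h; miRNA levels quantified with U6 snRNA as endogenous control; three or more biological replicates, standard deviation, paired two-tailed t test.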"}, "[17]": {"target": "T1, Protein lin-28 homolog A (Homo sapiens)", "test": "Inhibition of Lin28a in human PA1 cells assessed as reduction in Ras expression at 10 uM after 24 hrs by Western blot analysis", "type": "cell-based", "summary_of_the_method": "as §4"}, "[18]": {"target": "T3, Protein lin-28 homolog A/B (Homo sapiens)", "test": "Inhibition of Lin28a/Lin28b in human JAR cells assessed as reduction in Lin28a expression at 5 to 10 uM after 24 hrs by Western blot analysis", "type": "cell-based", "summary_of_the_method": "as §4"}, "[19]": {"target": "T1, Protein lin-28 homolog A (Homo sapiens)", "test": "Inhibition of Lin28a in human PA1 cells assessed as reduction in Lin28 expression at 10 uM after 24 hrs by Western blot analysis", "type": "cell-based", "summary_of_the_method": "as §4"}, "PA-1 [20]": {"system": "PA-1", "test": "Increase in mature let-7g level in Lin28a CRISPR-Cas9 knockout human PA1 cells at 10 uM after 20 hrs by qRT-PCR analysis", "type": "functional, cell-based", "summary_of_the_method": "as §3"}, "[21]": {"target": "T3, Protein lin-28 homolog A/B (Homo sapiens)", "test": "Inhibition of Lin28a/Lin28b in human paclitaxel-resistant JAR cells assessed as potentiation of paclitaxel induced cytotoxicity at 10 uM pretreated for 30 hrs followed by paclitaxel addition and measured after 72 hrs by WTS assay", "summary_of_the_method": "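Paclitaxel-resistant JAR persister cells, enriched by cytotoxic paclitaxel exposure and regrowth without drug. Cells pretreated 30 h with compound, then given paclitaxel for 72 h without compound; WST viability used to derive the paclitaxel IC50.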"}}, "note": "The source made the active and inactive calls. The rule behind the calls is not given here.", "data": [{"smiles": "NC(=O)c1c(Nc2ccc(Cl)cc2Cl)[nH]c2c(Cl)ccc(Cl)c2c1=O", "values": [{"measurement": "inhibition", "setting": "JAR [1]", "value": "Active"}, {"measurement": "Activity", "setting": "JAR [2]", "value": "inactive"}, {"measurement": "inhibition", "setting": "[3]", "value": "Active"}, {"measurement": "inhibition", "setting": "[4]", "value": "Dose-dependent effect"}, {"measurement": "inhibition", "setting": "[5]", "value": "inactive"}, {"measurement": "Activity", "setting": "PA-1 [6]", "value": "inactive"}, {"measurement": "Kd", "setting": "Protein lin-28 homolog A", "value": 5.9, "unit": "µM"}, {"measurement": "Activity", "setting": "PA-1 [7]", "value": "inactive"}, {"measurement": "inhibition", "setting": "[8]", "value": "Active"}, {"measurement": "inhibition", "setting": "[9]", "value": "Dose-dependent effect"}, {"measurement": "inhibition", "setting": "[10]", "value": "inactive"}, {"measurement": "inhibition", "setting": "[11]", "value": "Active"}, {"measurement": "inhibition", "setting": "[12]", "value": "Dose-dependent effect"}, {"measurement": "inhibition", "setting": "[13]", "value": "Active"}, {"measurement": "inhibition", "setting": "[14]", "value": "Active"}, {"measurement": "inhibition", "setting": "[15]", "value": "Dose-dependent effect"}, {"measurement": "inhibition", "setting": "[16]", "value": "Dose-dependent effect"}, {"measurement": "inhibition", "setting": "[17]", "value": "Active"}, {"measurement": "inhibition", "setting": "[18]", "value": "Active"}, {"measurement": "inhibition", "setting": "[19]", "value": "Active"}, {"measurement": "Activity", "setting": "PA-1 [20]", "value": "inactive"}, {"measurement": "inhibition", "setting": "[21]", "value": "Active"}]}]}
